Each structure is given as a SMILES string. Activity calls are given as the source filed them. No cut-off for these calls is given here.

Data set [1] in a line: Octanol-water partition coefficient, log P of the compound at 5 to 10 uCi at pH 7.4 after 3 mins. It counts as physicochemical. In a few lines: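 About 5–10 μCi radioligand was shaken 3 min in 5 ml 0.1 M sodium phosphate pH 7.4 and 10 ml octanol. 2 ml octanol aliquots were re-partitioned against 2 ml fresh buffer by vortexing 7 min, then centrifuged at 20,000×g for 5 min. 0.5 ml of each layer was gamma-counted, and average counts gave logP7.4.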

In data set [2] the target is T1, Oxytocin receptor (Homo sapiens, UniProt P30559).
T1 sequence (P30559 whole entry): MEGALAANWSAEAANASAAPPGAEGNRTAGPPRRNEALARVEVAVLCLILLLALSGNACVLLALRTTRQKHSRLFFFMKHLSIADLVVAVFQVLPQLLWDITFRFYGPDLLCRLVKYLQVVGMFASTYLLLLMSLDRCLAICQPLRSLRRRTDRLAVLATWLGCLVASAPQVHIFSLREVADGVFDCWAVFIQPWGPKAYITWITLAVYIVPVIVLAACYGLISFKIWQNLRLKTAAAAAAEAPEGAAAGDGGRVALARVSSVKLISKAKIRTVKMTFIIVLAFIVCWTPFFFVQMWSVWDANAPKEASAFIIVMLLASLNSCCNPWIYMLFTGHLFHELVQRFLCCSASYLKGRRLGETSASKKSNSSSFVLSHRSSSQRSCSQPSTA
Nature of the data set: Displacement of [3H]oxytocin from human oxytocin receptor after […] by liquid scintillation counting. A general note: Loss of bound radioactivity is the signal in a displacement assay; it reports binding, not function.

For data set [3], the target named is T2, Vasopressin V1b receptor (Homo sapiens, UniProt P47901).
T2 sequence (P47901 whole entry): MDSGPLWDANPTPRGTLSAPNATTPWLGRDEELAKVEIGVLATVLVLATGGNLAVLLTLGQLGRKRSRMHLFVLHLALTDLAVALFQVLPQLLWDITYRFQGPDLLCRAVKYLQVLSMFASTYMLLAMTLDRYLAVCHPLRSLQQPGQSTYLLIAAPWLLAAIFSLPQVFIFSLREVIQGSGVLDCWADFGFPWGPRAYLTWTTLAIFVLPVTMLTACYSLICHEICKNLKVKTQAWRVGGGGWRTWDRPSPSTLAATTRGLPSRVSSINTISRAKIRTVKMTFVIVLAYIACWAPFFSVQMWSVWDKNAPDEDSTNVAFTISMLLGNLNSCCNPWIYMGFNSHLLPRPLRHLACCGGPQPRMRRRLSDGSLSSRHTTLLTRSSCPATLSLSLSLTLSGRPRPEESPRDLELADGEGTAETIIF
Put plainly: Displacement of [3H]-AVP from human V1b receptor after […] by liquid scintillation counting.

Data set [4] has as its target Vasopressin V2 receptor (Homo sapiens, UniProt P30518). Nature of the data set: Displacement of [3H]-AVP from human vasopressin V2 receptor after […] by liquid scintillation counting.
Data set [5] deals with Vasopressin V1a receptor (Homo sapiens, UniProt P37288). Put plainly: Displacement of [3H]-AVP from human V1A receptor after […] by liquid scintillation counting.
Chain of Vasopressin V1a receptor (Homo sapiens, UniProt P37288) (P37288 whole entry): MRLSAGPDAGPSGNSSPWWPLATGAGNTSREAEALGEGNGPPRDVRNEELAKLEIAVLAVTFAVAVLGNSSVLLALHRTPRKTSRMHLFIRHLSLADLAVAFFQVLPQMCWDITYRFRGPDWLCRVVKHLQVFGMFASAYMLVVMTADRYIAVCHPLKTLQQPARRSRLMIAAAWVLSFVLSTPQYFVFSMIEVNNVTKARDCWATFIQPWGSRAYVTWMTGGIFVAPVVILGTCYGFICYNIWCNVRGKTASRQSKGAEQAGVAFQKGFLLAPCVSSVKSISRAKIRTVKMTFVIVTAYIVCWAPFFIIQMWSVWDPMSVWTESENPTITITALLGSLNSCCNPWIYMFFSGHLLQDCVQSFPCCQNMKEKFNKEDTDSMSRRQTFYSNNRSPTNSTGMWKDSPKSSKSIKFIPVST
For data set [6], the target named is Vasopressin V1a receptor (Microtus ochrogaster) (UniProt Q9WTV9). Put plainly: Binding affinity to prairie vole ventral pallidum vasopressin V1A receptor by autoradiography. Particulars: tested as the 125I-labelled form. A digest of the protocol: (§1)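 Prairie vole brain cryosections (20 μm, PFC through NAcc and VP) were thawed, dipped in 0.1% paraformaldehyde in PBS pH 7.4 and rinsed in 50 mM Tris pH 7.4. They were incubated 1 h with 50 pM 125I-LVA plus competitor at 0 or 10−10 to 10−5 M, then washed in Tris/2% MgCl2 pH 7.4. Film exposure was 72 h against 125I standards. Ki came from competition curves; sections from six animals.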
Chain of Vasopressin V1a receptor (Microtus ochrogaster) (Q9WTV9 whole entry, looked up): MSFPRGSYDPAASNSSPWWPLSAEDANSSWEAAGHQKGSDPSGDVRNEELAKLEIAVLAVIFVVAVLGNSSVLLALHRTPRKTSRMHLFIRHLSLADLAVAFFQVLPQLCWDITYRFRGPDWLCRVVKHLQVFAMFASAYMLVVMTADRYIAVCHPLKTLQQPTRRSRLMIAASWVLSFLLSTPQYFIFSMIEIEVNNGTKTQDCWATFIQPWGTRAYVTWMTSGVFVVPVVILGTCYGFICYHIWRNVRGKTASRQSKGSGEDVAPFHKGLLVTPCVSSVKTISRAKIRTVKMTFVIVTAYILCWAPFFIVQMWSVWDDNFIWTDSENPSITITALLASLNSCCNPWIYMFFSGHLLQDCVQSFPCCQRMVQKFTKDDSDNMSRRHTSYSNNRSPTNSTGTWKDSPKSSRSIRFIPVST

Data set [7] deals with Vasopressin V1a receptor (Microtus ochrogaster, UniProt Q9WTV9). Nature of the data set: Displacement of [125I]-LVA from prairie vole vasopressin V1A receptor after 72 hrs. A digest of the protocol:
as §1

Data set [8] deals with Brain. Nature of the data set: Drug uptake in Sprague-Dawley rat brain at 277 uCi, iv after 45 mins by PET imaging. Particulars: in vivo, 0.75 h. It counts as ADME, organism-based. A digest of the protocol:
(§2)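 Female Sprague–Dawley rats got estradiol benzoate 10–12 μg sc in sesame oil daily for 3 days to up-regulate OTR. They were anesthetised with ketamine/xylazine 100/10 mg/kg ip, and 200–300 μCi radioligand was injected via tail vein catheter. MicroPET brain scans began at injection (90 min 18F, 45 min 11C) after a 7 min Co-57 transmission scan. Frames were summed and whole-brain time-activity curves plotted.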

The subject of data set [9] is Brain. Nature of the data set: Drug uptake in Sprague-Dawley rat brain at 295 uCi. iv after 5 mins by PET imaging. The class given is ADME, organism-based. To be noted: in vivo. In a few lines:
as §2

For data set [10], the system named is Thyroid gland. Put plainly: Drug uptake in iv dosed Sprague-Dawley rat thyroid assessed as per organ after 60 mins. It counts as ADME, organism-based. To be noted: in vivo, 1 h. In a few lines: (§3)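 Female Sprague–Dawley rats (180–200 g), fed ad libitum, were anesthetised with im ketamine/xylazine. Radioligand was given iv via tail vein in 0.1–0.2 ml 10% ethanol/saline. Animals were killed at 15, 30, 60 or 120 min and the thyroid was counted by gamma counter with dose standards. Counts were decay-corrected and given as percent injected dose per organ; n = 4, or 3 where noted.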

A short description of data set [11]: Chemical stability of the compound in 10 % ethanol assessed as remaining radioactivity. The class given is physicochemical.
The subject of data set [12] is Thyroid gland. Nature of the data set: Drug uptake in iv dosed Sprague-Dawley rat thyroid assessed as per organ after 120 mins. The class given is ADME, organism-based. To be noted: in vivo, 2 h. In a few lines:
as §3

The subject of data set [13] is Thyroid gland. Nature of the data set: Drug uptake in iv dosed Sprague-Dawley rat thyroid assessed as per organ after 15 mins. It counts as ADME, organism-based. Particulars: in vivo, 0.25 h. In a few lines:
as §3

Data set [14] relates to Thyroid gland. Put plainly: Drug uptake in iv dosed Sprague-Dawley rat thyroid assessed as per organ after 30 mins. It counts as ADME, organism-based. Particulars: in vivo, 0.5 h. In a few lines:
as §3

Chain of Vasopressin V2 receptor (P30518 whole entry): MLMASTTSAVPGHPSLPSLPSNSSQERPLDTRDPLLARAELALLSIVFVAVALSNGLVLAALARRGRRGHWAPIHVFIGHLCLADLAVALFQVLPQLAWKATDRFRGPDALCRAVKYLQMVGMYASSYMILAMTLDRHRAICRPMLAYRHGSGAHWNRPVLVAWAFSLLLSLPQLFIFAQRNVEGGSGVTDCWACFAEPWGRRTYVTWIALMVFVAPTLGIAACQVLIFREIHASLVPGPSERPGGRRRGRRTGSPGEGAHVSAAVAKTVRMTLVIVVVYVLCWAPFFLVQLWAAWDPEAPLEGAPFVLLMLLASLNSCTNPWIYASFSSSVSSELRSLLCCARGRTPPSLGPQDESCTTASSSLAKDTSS
Chain of Vasopressin V1a receptor (Microtus ochrogaster, UniProt Q9WTV9) (Q9WTV9 whole entry): as the sequence (Q9WTV9 whole entry, looked up) above

As a reminder, the logD is the decadic logarithm of the distribution of all forms, ionised or not, between an organic phase and buffer at a given pH. The term Ki denotes a measure of affinity in units of concentration, obtained from inhibition or displacement. Lower therefore signals higher affinity. `CS(=O)(=O)N1CCC(Oc2ccc(CC(=O)N3CCC(N4C(=O)CCc5ccccc54)CC3)c(OC/C=C\I)c2)CC1` displayed a pH-dependent lipophilicity (logD) at 0.05 h in data set [1] of 2.18. For the same compound, the Ki in [2] is 5.7 nM; in data set [3] it was 9600 nM; in [4], 580 nM; in [5] it was 530 nM; in data set [7], 16 nM. For the same compound, the outcome in [6] was Active.

In [1], `COc1cc(OC2CCN(S(C)(=O)=O)CC2)ccc1CC(=O)N1CCC(N2C(=O)CCc3ccccc32)CC1` displayed a log distribution coefficient (logD) at 0.05 h of 2.25. Moreover, the Ki in [2] worked out at 28 nM; in data set [4] it was 3700 nM; in [5], 4800 nM; in data set [7], 78 nM.

In turn, `CS(=O)(=O)N1CCC(Oc2ccc(CC(=O)N3CCC(N4C(=O)CCc5ccccc54)CC3)c(O)c2)CC1` registered a Ki in [2] of 78 nM.

In [1], `CS(=O)(=O)N1CCC(Oc2ccc(CC(=O)N3CCC(N4C(=O)CCc5ccccc54)CC3)c(OC/C=C/I)c2)CC1` returned a log distribution coefficient (logD) at 0.05 h of 2.36. In addition, the inhibition constant Ki in data set [2] was 10 nM; in data set [4] it was 1400 nM; in data set [5] it was 790 nM; in data set [7] it was 1.7 nM.

Turning to `CS(=O)(=O)N1CCC(Oc2ccc(CC(=O)N3CCC(N4C(=O)CCc5ccccc54)CC3)c(O[11CH3])c2)CC1`, the Drug uptake result in [8] is on record as “Not Active”.

`CS(=O)(=O)N1CCC(Oc2ccc(CC(=O)N3CCC(N4C(=O)CCc5ccccc54)CC3)c(OCCF)c2)CC1` returned a logD at 0.05 h in data set [1] of 2.02. The Ki in [2] amounted to 16 nM; in [4] it was 1800 nM; in [5], 8700 nM; in data set [7] it was 9.4 nM.

`CS(=O)(=O)N1CCC(Oc2ccc(CC(=O)N3CCC(N4C(=O)CCc5ccccc54)CC3)c(OCC[18F])c2)CC1`: the Drug uptake entry in [9] is listed as “Active”.

For `CS(=O)(=O)N1CCC(Oc2ccc(CC(=O)N3CCC(N4C(=O)CCc5ccccc54)CC3)c(OC/C=C/[125I])c2)CC1`, the Drug uptake in [10] is listed as 0.81 %ID; in [12], 1.05 %ID; in [13] it was 0.19 %ID; in data set [14], 0.53 %ID. In addition, the Stability in [11] stood at 15%.

In the case of `CS(=O)(=O)N1CCC(Oc2ccc(CC(=O)N3CCC(N4C(=O)CCc5ccccc54)CC3)c(OC/C=C\[125I])c2)CC1`, the Drug uptake in data set [10] is 0.32 %ID; in data set [12], 0.67 %ID; in data set [13], 0.05 %ID; in [14] it was 0.2 %ID. Also, the Stability in data set [11] is listed as 15%.

The values above are taken from ChEMBL document CHEMBL2016538, “Synthesis and evaluation of C-11, F-18 and I-125 small molecule radioligands for detecting oxytocin receptors” (Bioorg Med Chem, 2012).
